According to ChEMBL document CHEMBL3297679, “Studies on molecular properties prediction, antitubercular and antimicrobial activities of novel quinoline based pyrimidine motifs” (Bioorg Med Chem Lett, 2014):
In brackets after ≈: the same amount, converted by molar mass.

Assays:
Pseudomonas aeruginosa [1] = assay: Ratio of ciprofloxacin MIC to compound MIC for Pseudomonas aeruginosa MTCC 1688; format: functional
Aspergillus niger = assay: Antifungal activity against Aspergillus niger MTCC 282 by conventional broth microdilution method; format: functional
Staphylococcus aureus [2] = assay: Ratio of ciprofloxacin MIC to compound MIC for Staphylococcus aureus MTCC 96; format: functional
Aspergillus clavatus = assay: Antifungal activity against Aspergillus clavatus MTCC 1323 by conventional broth microdilution method; format: functional
Pseudomonas aeruginosa [3] = assay: Antibacterial activity against Pseudomonas aeruginosa MTCC 1688 by conventional broth microdilution method; format: functional
Staphylococcus aureus [4] = assay: Antibacterial activity against Staphylococcus aureus MTCC 96 by conventional broth microdilution method; format: functional
Streptococcus pyogenes [5] = assay: Antibacterial activity against Streptococcus pyogenes MTCC 442 by conventional broth microdilution method; format: functional
Streptococcus pyogenes [6] = assay: Ratio of ciprofloxacin MIC to compound MIC for Streptococcus pyogenes MTCC 442; format: functional
Escherichia coli = assay: Antibacterial activity against Escherichia coli MTCC 443 by conventional broth microdilution method; format: functional
[7] = tested on: Mycobacterium tuberculosis; assay: Antimycobacterial activity against Mycobacterium tuberculosis H37Rv by Lowenstein-Jensen slope method; format: functional; details: for MIC: Mycobacterium tuberculosis, H37Rv
Candida albicans = assay: Antifungal activity against Candida albicans MTCC 227 by conventional broth microdilution method; format: functional
HeLa = assay: Cytotoxicity against human HeLa cells after 24 hrs incubation by MTT assay; format: functional, cell-based
Summary of the method: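 HeLa cells (1.0 × 10⁴) were exposed to a range of test compound concentrations for 24 h at 37 °C under 5% CO₂. MTT was then added, the supernatant was discarded, and the formazan was dissolved in DMSO. Absorbance was read at 540 nm, and IC₅₀ was reported in µM.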

SMILES	Ratio (Pseudomonas aeruginosa [1])	MIC (Aspergillus niger) [µg/mL]	Ratio (Staphylococcus aureus [2])	MIC (Aspergillus clavatus) [µg/mL]	MIC (Pseudomonas aeruginosa [3]) [µg/mL]	MIC (Staphylococcus aureus [4]) [µg/mL]	MIC (Streptococcus pyogenes [5]) [µg/mL]	Ratio (Streptococcus pyogenes [6])	MIC (Escherichia coli) [µg/mL]	inhibition (INH) [7] [%]	MIC [7] [µg/mL]	MIC (Candida albicans) [µg/mL]	IC50 (HeLa) [µM]
N#CCCSC1=NC(c2ccc(O)cc2)=CC(c2cc3cc(Cl)ccc3nc2Cl)N1 (configuration not stated)	2	25 (≈ 54.9 µM)	4	25 (≈ 54.9 µM)	25 (≈ 54.9 µM)	25 (≈ 54.9 µM)	12.5 (≈ 27.5 µM)	4	50 (≈ 110 µM)	99	3.12 (≈ 6.85 µM)	250 (≈ 549 µM)	> 100
COc1cccc(C2=CC(c3cc4cc(Cl)ccc4nc3Cl)NC(SCCC#N)=N2)c1 (configuration not stated)		500 (≈ 1070 µM)		100 (≈ 213 µM)	250 (≈ 533 µM)	50 (≈ 107 µM)	100 (≈ 213 µM)		100 (≈ 213 µM)	97	12.5 (≈ 26.6 µM)	500 (≈ 1070 µM)	
COc1ccc(C2=CC(c3cc4cc(Cl)ccc4nc3Cl)NC(SCCC#N)=N2)cc1 (configuration not stated)		250 (≈ 533 µM)	4	250 (≈ 533 µM)	25 (≈ 53.3 µM)	12.5 (≈ 26.6 µM)	25 (≈ 53.3 µM)	4	25 (≈ 53.3 µM)	99	0.2 (≈ 0.426 µM)	1000 (≈ 2130 µM)	> 100
N#CCCSC1=NC(c2cccc(Br)c2)=CC(c2cc3cc(Cl)ccc3nc2Cl)N1 (configuration not stated)		500 (≈ 965 µM)		1000 (≈ 1930 µM)	1000 (≈ 1930 µM)	500 (≈ 965 µM)	1000 (≈ 1930 µM)		> 1000	66		> 1000	
N#CCCSC1=NC(c2ccc(Br)cc2)=CC(c2cc3cc(Cl)ccc3nc2Cl)N1 (configuration not stated)		1000 (≈ 1930 µM)		500 (≈ 965 µM)	500 (≈ 965 µM)	250 (≈ 482 µM)	500 (≈ 965 µM)		1000 (≈ 1930 µM)	58		500 (≈ 965 µM)	
N#CCCSC1=NC(c2ccccc2)=CC(c2cc3cc(Cl)ccc3nc2Cl)N1 (configuration not stated)		1000 (≈ 2280 µM)		500 (≈ 1140 µM)	250 (≈ 569 µM)	100 (≈ 228 µM)	250 (≈ 569 µM)		500 (≈ 1140 µM)	62		1000 (≈ 2280 µM)	
N#CCCSC1=NC(c2cccc(Cl)c2)=CC(c2cc3cc(Cl)ccc3nc2Cl)N1 (configuration not stated)		500 (≈ 1060 µM)		1000 (≈ 2110 µM)	500 (≈ 1060 µM)	250 (≈ 528 µM)	500 (≈ 1060 µM)		1000 (≈ 2110 µM)	62		> 1000	
N#CCCSC1=NC(c2ccc(Cl)cc2)=CC(c2cc3cc(Cl)ccc3nc2Cl)N1 (configuration not stated)		500 (≈ 1060 µM)		1000 (≈ 2110 µM)	500 (≈ 1060 µM)	250 (≈ 528 µM)	500 (≈ 1060 µM)		1000 (≈ 2110 µM)	42		> 1000	
N#CCCSC1=NC(c2cccc(F)c2)=CC(c2cc3cc(Cl)ccc3nc2Cl)N1 (configuration not stated)		> 1000		500 (≈ 1090 µM)	500 (≈ 1090 µM)	125 (≈ 273 µM)	250 (≈ 547 µM)		500 (≈ 1090 µM)	41		1000 (≈ 2190 µM)	
N#CCCSC1=NC(c2ccc(F)cc2)=CC(c2cc3cc(Cl)ccc3nc2Cl)N1 (configuration not stated)		1000 (≈ 2190 µM)		500 (≈ 1090 µM)	> 1000	500 (≈ 1090 µM)	500 (≈ 1090 µM)		1000 (≈ 2190 µM)	69		1000 (≈ 2190 µM)	
Cc1cccc(C2=CC(c3cc4cc(Cl)ccc4nc3Cl)NC(SCCC#N)=N2)c1 (configuration not stated)		500 (≈ 1100 µM)		500 (≈ 1100 µM)	100 (≈ 221 µM)	100 (≈ 221 µM)	100 (≈ 221 µM)		250 (≈ 551 µM)	81		1000 (≈ 2210 µM)	
Cc1ccc(C2=CC(c3cc4cc(Cl)ccc4nc3Cl)NC(SCCC#N)=N2)cc1 (configuration not stated)		500 (≈ 1100 µM)	2	250 (≈ 551 µM)	50 (≈ 110 µM)	25 (≈ 55.1 µM)	25 (≈ 55.1 µM)	2	50 (≈ 110 µM)	98	3.12 (≈ 6.88 µM)	500 (≈ 1100 µM)	94.2
N#CCCSC1=NC(c2cccc([N+](=O)[O-])c2)=CC(c2cc3cc(Cl)ccc3nc2Cl)N1 (configuration not stated)		500 (≈ 1030 µM)		> 1000	1000 (≈ 2060 µM)	500 (≈ 1030 µM)	1000 (≈ 2060 µM)		> 1000	38		> 1000	
N#CCCSC1=NC(c2ccc([N+](=O)[O-])cc2)=CC(c2cc3cc(Cl)ccc3nc2Cl)N1 (configuration not stated)		> 1000		1000 (≈ 2060 µM)	1000 (≈ 2060 µM)	1000 (≈ 2060 µM)	500 (≈ 1030 µM)		500 (≈ 1030 µM)	56		> 1000	
N#CCCSC1=NC(c2cccc(O)c2)=CC(c2cc3cc(Cl)ccc3nc2Cl)N1 (configuration not stated)		250 (≈ 549 µM)		250 (≈ 549 µM)	250 (≈ 549 µM)	100 (≈ 220 µM)	100 (≈ 220 µM)		125 (≈ 275 µM)	98	100 (≈ 220 µM)	500 (≈ 1100 µM)	
O=C(O)c1cn(C2CC2)c2cc(N3CCNCC3)c(F)cc2c1=O [CIPROFLOXACIN]						50 (≈ 151 µM)	50 (≈ 151 µM)		25 (≈ 75.4 µM)				
COC1=CC(=O)C[C@@H](C)[C@]12Oc1c(Cl)c(OC)cc(OC)c1C2=O [GRISEOFULVIN]		100 (≈ 283 µM)		100 (≈ 283 µM)								500 (≈ 1420 µM)	
NNC(=O)c1ccncc1 [ISONIAZID]											0.2 (≈ 1.46 µM)		
